Converted amounts (≈) assume the structure as drawn. The source made the active and inactive calls. The calls are words filed in the database; no cut-off is given here.
Columns and labels:
[1] = test system: Sortase A (Staphylococcus aureus), Q9S446 [UNDEFINED MUTATION]; test: Inhibition of SrtA delta N24 mutant in Staphylococcus aureus subsp. aureus str. Newman reduction in abundance of anchored SpA at 100 uM by FITC-labeled human IgG fluorescence based assay
Summary of the method: (§1)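 Newman wild type and ΔsrtA were diluted 1:1000 in TSB and grown at 37 °C with inhibitor until A600 reached 1.0. Cells were PBS-washed, labelled with FITC-human IgG for 30 min at rt, and washed again before fluorescence was read. Triplicate wells, three independent experiments, unpaired two-tailed t-test.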

[2] = test system: Sortase A (Staphylococcus aureus), Q9S446 [UNDEFINED MUTATION]; test: Covalent inhibition of Staphylococcus aureus SrtA delta N24 mutant expressed in Escherichia coli BL21 (DE3) assessed as reduction in IsdA (64 to 323 residues) transpeptidation incubated for 20 mins followed by 10 fold compound dilution by SDS-PAGE analysis
[3] = test system: Sortase A (Staphylococcus aureus), Q9S446 [UNDEFINED MUTATION]; test: Inhibition of SrtA delta N24 mutant in Staphylococcus aureus subsp. aureus str. Newman reduction in abundance of anchored SpA by Western blot analysis
Summary of the method: (§2)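 Newman was diluted 1:1000 and grown at 37 °C with inhibitor to A600 3.0. Cells were PBS-washed and digested with lysozyme for 30 min at 37 °C. Protoplasts were removed and the supernatant (cell wall fraction) was separated by SDS-PAGE and immunoblotted for SpA, with ClpP as the loading control. Three independent experiments.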

[4] = test system: Sortase A (Staphylococcus aureus), Q9S446 [UNDEFINED MUTATION]; test: Inhibition of SrtA delta N24 mutant in Staphylococcus aureus subsp. aureus str. Newman reduction in abundance of anchored SpA by FITC-labeled human IgG fluorescence based assay; summary of the method: as §1
[5] = test system: Sortase A (Staphylococcus aureus), Q9S446 [UNDEFINED MUTATION]; test: Covalent binding affinity to Staphylococcus aureus SrtA delta N24 mutant assessed as induction of m/z shift incubated for 12 hrs by ESI-LC/MS analysis
Summary of the method: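 His-tagged SrtAΔN24 preincubated 12 hr with or without a 10-fold excess of compound. Diluted in 50% acetonitrile / 0.2% formic acid, run on a C8 column with a 10–90% acetonitrile gradient over 11 min, then ESI-TOF MS. MTSET served as the covalent reference.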

Staphylococcus aureus [6] = test: Antibacterial activity against Staphylococcus aureus subsp. aureus str. Newman assessed as reduction in bacterial growth at 200 uM incubated for 24 hrs; format: functional, organism-based
Summary of the method: (§3)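 Overnight culture diluted 1:1000 in TSB, grown to A600 0.6-0.8, then diluted 1:400 in TSB. Aliquots incubated with the compound at a range of concentrations. A600 read every 1 hr for 24 hr to build growth curves. Technical triplicates per point; three independent experiments.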

Staphylococcus aureus [7] = test: Effect on cell growth of Staphylococcus aureus subsp. aureus USA300 at 150 ug/ml; format: organism-based; summary of the method: as §3
[8] = test system: Sortase A (Staphylococcus aureus), Q9S446 [UNDEFINED MUTATION]; test: Reversible inhibition of Staphylococcus aureus SrtA delta N24 mutant expressed in Escherichia coli BL21 (DE3) assessed as reduction in IsdA (64 to 323 residues) transpeptidation incubated for 20 mins followed by 10 fold compound dilution by SDS-PAGE analysis
Sortase A [9] = target: T1, Sortase A (Staphylococcus aureus, UniProt Q9S446, DELTAN24); test: Inhibition of Staphylococcus aureus SrtA delta N24 mutant expressed in Escherichia coli BL21 (DE3) assessed as reduction in IsdA (64 to 323 residues) transpeptidation incubated for 20 mins by SDS-PAGE analysis
Summary of the method: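 His-tagged SrtAΔN24 (100 µg) was preincubated 20 min at rt with compound (1–25 µM) in 50 mM Tris-HCl pH 7.5, 150 mM NaCl, 5 mM CaCl2. IsdA64-323 (150 µg) and 3 mM Gly3 were then added for 1.5 hr at 37 °C. […] Three independent experiments.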

[10] = test system: Sortase A (Staphylococcus aureus), Q9S446 [UNDEFINED MUTATION]; test: Inhibition of SrtA delta N24 mutant in Staphylococcus aureus subsp. aureus str. Newman reduction in abundance of anchored SpA at 50 to 200 uM by Western blot analysis; summary of the method: as §2
[11] = Solubility in PBS in presence of 1% DMSO by LC/MS analysis; format: physicochemical; settings: PBS with 1% DMSO
Sortase A [12] = target: T1, Sortase A; test: Inhibition of Staphylococcus aureus SrtA delta N24 mutant expressed in Escherichia coli BL21 (DE3) using Abz-LPATG-Dnp substrate incubated for 20 mins by FRET-based assay
Summary of the method: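 His-tagged SrtAΔN24 (1 µM) was preincubated 20 min at rt with compound (0.2–100 µM) in 50 mM Tris-HCl pH 7.5, 150 mM NaCl, 5 mM CaCl2. Abz-LPATG-Dnp was added at 10 µM and fluorescence (ex 309 / em 420 nm) was read each minute for 20 min. IC50 came from a sigmoidal fit. Technical triplicates, three independent experiments.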

Staphylococcus aureus [13] = test: Antibiofilm activity against Staphylococcus aureus subsp. aureus str. Newman assessed as reduction in biofilm biomass at 25 to 100 uM incubated for 18 hrs by Crystal violet staining assay; format: functional, organism-based
Summary of the method: (§4)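 Overnight culture diluted 1:100 in TSB, plated in quadruplicate with inhibitor, and held static at 37 °C for 18 hr. Wells rinsed with PBS, and the dried, fixed biofilm stained with 0.1% crystal violet for 15 min. Stain dissolved in 30% acetic acid and absorbance read at 595 nm. Three independent experiments.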

Staphylococcus aureus [14] = test: Antibacterial activity against Staphylococcus aureus subsp. aureus USA300 infected in BALB/c mouse model of systemic infection assessed as prolongation of time to death at 40 mg/kg/day, ip for 10 days; format: functional, organism-based
Summary of the method: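 BALB/c females, 6 weeks old, n = 10. USA300 grown 3 hr at 37 °C from a 1:1,000 dilution of overnight culture, washed, suspended in PBS. Compound suspended in ddH2O with 4% Tween 80 and 4% DMSO, given i.p. at 40 mg/kg every 24 hr; saline placebo. Mice challenged periorbitally 4 hr after the first dose. Survival followed over 10 days.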

[15] = test system: Sortase A (Staphylococcus aureus), Q9S446 [UNDEFINED MUTATION]; test: Effect on structural folding of Staphylococcus aureus SrtA delta N24 mutant expressed in Escherichia coli BL21 (DE3 assessed as induction of gross structural perturbations by CD spectroscopy
Summary of the method: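 SrtAΔN24 at 10 µM was incubated with compound dissolved in methanol, and CD spectra were recorded. Two independent experiments.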

Staphylococcus aureus [16] = test: Antibacterial activity against Staphylococcus aureus subsp. aureus USA300 infected in BALB/c mouse model of systemic infection assessed as mouse survival at 40 mg/kg/day, ip for 10 days; format: functional; settings: 240 h
Summary of the method: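 BALB/c females, 6 weeks old, n = 10. Drug suspended in ddH2O with 4% Tween 80 and 4% DMSO, given i.p. at 40 mg/kg every 24 hr. Saline was the placebo. Challenge by periorbital injection of USA300 4 hr after the first dose, about 1 × 10^8 CFU (lethal). Survival was followed for 10 days.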

[17] = Cmax in mouse at 10 mg/kg, ip administered as single dose; format: ADME, organism-based; design: dose 10 mg/kg, route intraperitoneal; settings: in vivo
[18] = test system: Sortase A (Staphylococcus aureus), Q9S446 [UNDEFINED MUTATION]; test: Inhibition of Staphylococcus aureus SrtA delta N24 mutant expressed in Escherichia coli BL21 (DE3) using Abz-LPATG-Dnp substrate incubated for 20 mins in presence of 0.01% v/v Triton X-100 by FRET-based assay
Staphylococcus aureus [19] = test: Antibiofilm activity against Staphylococcus aureus subsp. aureus USA300 assessed as reduction in biofilm formation at 25 to 100 uM incubated for 18 hrs by Crystal violet staining assay; format: functional, organism-based; summary of the method: as §4
[20] = test system: Sortase A (Staphylococcus aureus), Q9S446 [UNDEFINED MUTATION]; test: Time dependent inhibition of Staphylococcus aureus SrtA delta N24 mutant expressed in Escherichia coli BL21 (DE3) assessed as reduction in IsdA (64 to 323 residues) transpeptidation by SDS-PAGE analysis
Staphylococcus aureus [21] = test: Antibacterial activity against Staphylococcus aureus subsp. aureus str. Newman assessed as reduction in bacterial growth incubated for 24 hrs; format: functional; summary of the method: as §3
[22] = test system: Sortase A (Staphylococcus aureus), Q9S446 [UNDEFINED MUTATION]; test: Binding affinity to Staphylococcus aureus SrtA delta N24 mutant expressed in Escherichia coli BL21 (DE3 assessed as attenuation of NMR signals by CPMG-NMR analysis
Summary of the method: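 NMR titration in 20 mM sodium phosphate pH 7.4, 100 mM NaCl, 2% DMSO, at 25 °C on a 600 MHz spectrometer with a cryoprobe.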

CCCNC1=C(c2ccccc2)C(=O)C2C(/C=C/S(=O)(=O)c3ccccc3)=CC=CC2C1=O (stereo unspecified)
inhibition [1]: inactive

C[N+](C)(C)CCSS(C)(=O)=O
inhibition [2]: Active | inhibition [3]: Active | inhibition [4]: Active | Activity [5]: 120 Da

O=c1sn(-c2cccc3ccccc23)c(=O)n1Cc1ccccc1 [TIDEGLUSIB]
inhibition (Staphylococcus aureus [6]): Active | Activity (Staphylococcus aureus [7]): Non-Toxic | inhibition [8]: Active | IC50 (Sortase A [9]): 5.9 µM | inhibition [10]: Active | solubility [11]: 11 µg/mL | IC50 (Sortase A [12]): 0.6 µM | Activity (Staphylococcus aureus [13]): Active | Activity (Staphylococcus aureus [14]): Active | Activity [15]: inactive | survival at 40 mg/kg/day (Staphylococcus aureus [16]): 40% | Cmax [17]: 137 ng/mL | inhibition [18]: Active | Activity (Staphylococcus aureus [19]): Active | inhibition [4]: Dose-dependent effect | TDI [20]: inactive | MIC (Staphylococcus aureus [21]): > 100 µg/mL | Activity [5]: inactive

Cc1noc(C)c1-n1sc(=O)n(Cc2ccccc2Cl)c1=O
IC50 (Sortase A [9]): 3.7 µM | IC50 (Sortase A [12]): 0.6 µM | MIC (Staphylococcus aureus [21]): > 100 µg/mL

Cn1c(=O)sn(Cc2ccccc2)c1=O
IC50 (Sortase A [9]): 23.6 µM | IC50 (Sortase A [12]): 3.5 µM | MIC (Staphylococcus aureus [21]): 12.5 µg/mL (≈ 56.2 µM)

O=c1sn(-c2cccc3ccccc23)c(=O)n1Cc1ccc(O)cc1
IC50 (Sortase A [9]): 4.7 µM | IC50 (Sortase A [12]): 2.6 µM | MIC (Staphylococcus aureus [21]): 100 µg/mL (≈ 285 µM)

O=c1sn(-c2cccc3ccccc23)c(=O)n1Cc1ccc(Cl)c(Cl)c1
IC50 (Sortase A [9]): 14.4 µM | IC50 (Sortase A [12]): 0.9 µM | MIC (Staphylococcus aureus [21]): 50 µg/mL (≈ 124 µM)

Cc1ccc(Cn2c(=O)sn(Cc3ccccc3)c2=O)cc1
IC50 (Sortase A [9]): 35.7 µM | IC50 (Sortase A [12]): 5.1 µM | MIC (Staphylococcus aureus [21]): 12.5 µg/mL (≈ 40 µM)

O=c1sn(-c2cccc3ccccc23)c(=O)n1Cc1ccc(Cl)cc1
IC50 (Sortase A [9]): 23.1 µM | IC50 (Sortase A [12]): 0.7 µM | MIC (Staphylococcus aureus [21]): 100 µg/mL (≈ 271 µM)

Cc1noc(C)c1-n1sc(=O)n(Cc2ccccc2)c1=O
inhibition [8]: Active | IC50 (Sortase A [9]): 4.6 µM | solubility [11]: 144 µg/mL | IC50 (Sortase A [12]): 0.8 µM | Activity (Staphylococcus aureus [13]): Active | Activity [15]: inactive | inhibition [18]: Active | Activity [22]: Dose-dependent effect | inhibition [4]: Dose-dependent effect | TDI [20]: inactive | MIC (Staphylococcus aureus [21]): > 100 µg/mL | Activity [5]: inactive

CC(C)n1c(=O)sn(Cc2ccccc2)c1=O
IC50 (Sortase A [9]): > 50 µM | IC50 (Sortase A [12]): > 100 µM | MIC (Staphylococcus aureus [21]): 6.2 µg/mL (≈ 24.8 µM)

Reference: ChEMBL document CHEMBL4619779, “Tideglusib and Its Analogues As Inhibitors of Staphylococcus aureus SrtA” (J Med Chem, 2020)
